Laboratory results reported in ChEMBL document CHEMBL1641433, “Replacement of the double bond of antitubulin chalcones with triazoles and tetrazoles: Synthesis and biological evaluation” (Bioorg Med Chem Lett, 2011).
pIC50: −log10 of the molar value. Each block holds one compound with its values, some of them ahead of it. Active and inactive are the calls of the source. The calls are words filed in the database; no cut-off is given here.

Legend:
SH-SY5Y [1] = experiment: Cytotoxicity against human SH-SY5Y cells assessed as cell viability at 10 uM after 48 hrs by MTT assay relative to control; format: functional; conditions: for viability at 10 µM: read-out: Activity
Summary of the method: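 Single-concentration screen: SH-SY5Y cells given 10 µM compound for 48 h. Viability read by MTT and expressed as % of untreated control. Mean ± SEM of three replicates.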

SH-SY5Y [2] = experiment: Cytotoxicity against human SH-SY5Y cells after 48 hrs by MTT assay; format: functional, cell-based
Summary of the method: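 SH-SY5Y neuroblastoma cells treated 48 h across a dose range. Viability/proliferation read by MTT. IC50 taken from dose–response curves, mean ± SEM of at least eight determinations from two separate experiments.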

[3] = Inhibition of tubulin polymerization
SH-SY5Y [4] = experiment: Cell cycle arrest in human SH-SY5Y cells assessed as accumulation at G0/G1 phase at 2 times IC50 concentration after 16 hrs by FACS analysis (reference value: 49 +/- 5.5%); format: functional
SH-SY5Y [5] = experiment: Cell cycle arrest in human SH-SY5Y cells assessed as accumulation at S phase at 2 times IC50 concentration after 16 hrs by FACS analysis (reference value: 36 +/- 4%); format: functional
SH-SY5Y [6] = experiment: Cell cycle arrest in human SH-SY5Y cells assessed as accumulation at G2/M phase at 2 times IC50 concentration after 16 hrs by FACS analysis (reference value: 15 +/- 4.8%); format: functional

SMILES: COc1ccc(-n2cc(C(=O)c3cc(OC)c(OC)c(OC)c3)nn2)cc1OC
Activity (SH-SY5Y [1]): inactive

SMILES: COc1cc(C(=O)c2cn(-c3cc(OC)c(OC)c(OC)c3)nn2)cc(OC)c1OC
Activity (SH-SY5Y [1]): inactive

SMILES: COc1ccc(-c2[nH]nnc2C(=O)c2cc(OC)c(OC)c(OC)c2)cc1
viability at 10 µM (SH-SY5Y [1]): > 70%

SMILES: COc1ccc(-n2cc(C(=O)c3cc(OC)c(OC)c(OC)c3)nn2)cc1
Activity (SH-SY5Y [1]): inactive

SMILES: COc1ccc(-n2cc(C(=O)c3cc(OC)c(OC)c(OC)c3)nn2)cc1F
Activity (SH-SY5Y [1]): inactive

SMILES: COc1cc(C(=O)c2cn(-c3cnc4ccccc4c3)nn2)cc(OC)c1OC
Activity (SH-SY5Y [1]): inactive

SMILES: COc1cc(C(=O)c2cn(-c3ccc(OC(F)(F)F)cc3)nn2)cc(OC)c1OC
Activity (SH-SY5Y [1]): inactive

SMILES: COc1ccc(-n2cc(C(=O)c3cc(OC)c(OC)c(OC)c3)nn2)c(OC)c1
Activity (SH-SY5Y [1]): inactive

SMILES: COc1cc(OC(F)(F)F)cc(-n2cc(C(=O)c3cc(OC)c(OC)c(OC)c3)nn2)c1
Activity (SH-SY5Y [1]): inactive

SMILES: COc1ccc(-n2cc(C(=O)c3cc(OC)c(OC)c(OC)c3)nn2)cc1[N+](=O)[O-]
Activity (SH-SY5Y [1]): inactive

SMILES: COc1ccccc1-n1cc(C(=O)c2cc(OC)c(OC)c(OC)c2)nn1
Activity (SH-SY5Y [1]): inactive

pIC50 [3]: 6.00
SMILES: COc1ccc(/C=C/C(=O)c2cc(OC)c(OC)c(OC)c2)cc1O
pIC50 (SH-SY5Y [2]): 7.30 | viability at 10 µM (SH-SY5Y [1]): 17% | Activity (SH-SY5Y [4]): 23% | Activity (SH-SY5Y [5]): 48% | Activity (SH-SY5Y [6]): 30%

SMILES: COc1cccc(-n2cc(C(=O)c3cc(OC)c(OC)c(OC)c3)nn2)c1O
Activity (SH-SY5Y [1]): inactive

SMILES: COc1cc(C(=O)c2cn(-c3ccc4c(c3)OCO4)nn2)cc(OC)c1OC
Activity (SH-SY5Y [1]): inactive

pIC50 [3]: 5.74
SMILES: COc1ccc(/C=C(\C)C(=O)c2cc(OC)c(OC)c(OC)c2)cc1O
pIC50 (SH-SY5Y [2]): 9.68

SMILES: COc1ccc(C(=O)C#Cc2cc(OC)c(OC)c(OC)c2)cc1
viability at 10 µM (SH-SY5Y [1]): 20.4% | Activity (SH-SY5Y [4]): 76% | Activity (SH-SY5Y [5]): 18% | Activity (SH-SY5Y [6]): 8%

SMILES: COc1cc(OC)cc(-n2cc(C(=O)c3cc(OC)c(OC)c(OC)c3)nn2)c1
Activity (SH-SY5Y [1]): inactive

SMILES: COc1ccc(C(=O)c2nn[nH]c2-c2cc(OC)c(OC)c(OC)c2)cc1
viability at 10 µM (SH-SY5Y [1]): > 70%

SMILES: COc1ccc(-n2cc(C(=O)c3cc(OC)c(OC)c(OC)c3)nn2)cc1O
Activity (SH-SY5Y [1]): inactive

SMILES: COc1cccc(-n2cc(C(=O)c3cc(OC)c(OC)c(OC)c3)nn2)c1
Activity (SH-SY5Y [1]): inactive

SMILES: COc1ccc(-n2nnnc2C(=O)c2cc(OC)c(OC)c(OC)c2)cc1O
viability at 10 µM (SH-SY5Y [1]): 51.6% | Activity (SH-SY5Y [4]): 41% | Activity (SH-SY5Y [5]): 30% | Activity (SH-SY5Y [6]): 29%

SMILES: COc1cc(-n2cc(C(=O)c3cc(OC)c(OC)c(OC)c3)nn2)ccc1O
Activity (SH-SY5Y [1]): inactive

SMILES: COc1cc(C(=O)c2cn(-c3cccc4ccccc34)nn2)cc(OC)c1OC
Activity (SH-SY5Y [1]): inactive

SMILES: COc1cc(C(=O)c2cn(-c3ccc4ccccc4c3)nn2)cc(OC)c1OC
Activity (SH-SY5Y [1]): inactive

SMILES: COc1ccc(C#CC(=O)c2cc(OC)c(OC)c(OC)c2)cc1
viability at 10 µM (SH-SY5Y [1]): 27.7% | Activity (SH-SY5Y [4]): 79% | Activity (SH-SY5Y [5]): 16% | Activity (SH-SY5Y [6]): 6%
